Published values gathered from unrelated publications.
≈ marks a conversion by molar mass, not a printed value.
Organism: Nakaseomyces glabratus

Cc1cccc(-n2cc(Cn3c(C(=O)O)nc4ccccc4c3=O)nn2)c1  IC50 (microbial growth, broth dilution; ATCC90030; 24 h): 245 µg/mL (≈ 677 µM)
CCCCCCOc1c(OC)cc(NC(C)CCCN)c2nc(C(C)(C)C)ccc12 (stereo not shown)  MIC (microbial growth, broth dilution; ATCC90030): 20 µg/mL (≈ 48.1 µM)
CCCCCCCCCCCCN1CCN(CC(O)(Cn2cncn2)c2ccc(Cl)cc2Cl)CC1 (stereo not shown)  MIC (microbial growth, broth dilution; ATCC2001; 48 h): 0.975 µg/mL (≈ 1.86 µM)
CCOC(=O)c1nc2ccccc2c(=O)n1Cc1cn(-c2ccccc2C)nn1  IC50 (microbial growth, broth dilution; ATCC90030; 24 h): 351 µg/mL (≈ 902 µM)
CCCCOc1c(OC)cc(NC(C)CCCN)c2nc(C(C)(C)C)cc(C)c12 (stereo not shown)  MFC (microbial killing; ATCC90030): > 20 µg/mL
CCCCCCCCN1CCN(CC(O)(Cn2cncn2)c2ccc(F)cc2F)CC1 (stereo not shown)  MIC (microbial growth, broth dilution; ATCC2001; 48 h): 15.6 µg/mL (≈ 35.8 µM)
C[C@@H]1[C@H](O)[C@@H](C)/C=C/C=C/C=C/C=C/C=C/C=C/C=C/[C@H](O[C@@H]2O[C@H](C)[C@@H](O)[C@H](N)[C@@H]2O)C[C@@H]2O[C@](O)(C[C@@H](O)C[C@@H](O)[C@H](O)CC[C@@H](O)C[C@@H](O)CC(=O)O[C@H]1C)C[C@H](O)[C@H]2C(=O)O  MFC (microbial killing; ATCC90030): 1.25 µg/mL (≈ 1.35 µM)
CN1CCNCC1  MIC (microbial growth, broth dilution; ATCC2001; 48 h): > 31.3 µg/mL
COc1ccc(-n2cc(Cn3c(C(=O)O)nc4ccccc4c3=O)nn2)cc1  IC50 (microbial growth, broth dilution; ATCC90030; 24 h): 718 µg/mL (≈ 1900 µM)
CCCCCN1CCN(CC(O)(Cn2cncn2)c2ccc(F)cc2F)CC1 (stereo not shown)  MIC (microbial growth, broth dilution; ATCC2001; 48 h): > 31.3 µg/mL
CCCCCCOc1c(OC)cc(NC(C)CCCNC(=O)C(N)Cc2cnc[nH]2)c2nc(C(C)(C)C)ccc12 (stereo not shown)  MFC (microbial killing; ATCC90030): 20 µg/mL (≈ 36.2 µM)
CCCCCCCCCN1CCNCC1  MIC (microbial growth, broth dilution; ATCC2001; 48 h): 31.3 µg/mL (≈ 147 µM)
CCCCCOc1c(OC)cc(NC(C)CCCNC(=O)C(N)CCCNC(=N)N)c2nc(C(C)(C)C)ccc12 (stereo not shown)  IC50 (microbial growth; ATCC90030): 19.1 µg/mL (≈ 34.2 µM)
CCOC(=O)c1nc2ccccc2c(=O)n1Cc1cn(-c2ccccc2[N+](=O)[O-])nn1  IC50 (microbial growth, broth dilution; ATCC90030; 24 h): 272 µg/mL (≈ 648 µM)
OC(Cn1cncn1)(Cn1cncn1)c1ccc(F)cc1F  MFC (microbial killing; ATCC1182): > 64 µg/mL
CCOC(=O)c1nc2ccccc2c(=O)n1Cc1cn(-c2ccccc2F)nn1  IC50 (microbial growth, broth dilution; ATCC90030; 24 h): 245 µg/mL (≈ 622 µM)
OC(Cn1cncn1)(Cn1cncn1)c1ccc(F)cc1F  MIC90 (microbial growth, broth dilution; 24 h): 16 µg/mL (≈ 52.2 µM)
CCOC(=O)c1nc2ccccc2c(=O)n1Cc1cn(-c2ccc([N+](=O)[O-])cc2)nn1  IC50 (microbial growth, broth dilution; ATCC90030; 24 h): 316 µg/mL (≈ 751 µM)
CCCCCCCOc1c(OC)cc(NC(C)CCCN)c2nc(C(C)(C)C)cc(C)c12 (stereo not shown)  MIC (microbial growth, broth dilution; ATCC90030): 5 µg/mL (≈ 11.3 µM)
